The source made the active and inactive calls. No cut-off for these calls is given here.
Tested on: not listed separately
Experiment: Cytotoxic activity against mouse Hepa-1c1c7 cells after 48 hrs by fluorescent resazurin dye assay
Assay type: functional, cell-based
Details: Hepa-1c1c7, 48 h

| Compound | EC50 [µM] |
| --- | --- |
| CN1CCN(C(=O)c2ccc3c(NCCc4c[nH]c5ccccc45)c4ccccc4nc3c2)CC1 | 24.8 |
| CN1CCN(C(=O)c2cccc3c(NCCc4c[nH]c5ccccc45)c4ccccc4nc23)CC1 | 55.9 |
| CN1CCN(C(=O)c2ccc3c(NC4CCN(Cc5ccccc5)CC4)c4ccccc4nc3c2)CC1 | 26.9 |
| CCN(CC)C(=O)c1ccc2c(NCCc3c[nH]c4ccccc34)c3ccccc3nc2c1 | 11.2 |

Target: T1, DNA topoisomerase 1 (Homo sapiens) (UniProt P11387)
T1 sequence (whole entry): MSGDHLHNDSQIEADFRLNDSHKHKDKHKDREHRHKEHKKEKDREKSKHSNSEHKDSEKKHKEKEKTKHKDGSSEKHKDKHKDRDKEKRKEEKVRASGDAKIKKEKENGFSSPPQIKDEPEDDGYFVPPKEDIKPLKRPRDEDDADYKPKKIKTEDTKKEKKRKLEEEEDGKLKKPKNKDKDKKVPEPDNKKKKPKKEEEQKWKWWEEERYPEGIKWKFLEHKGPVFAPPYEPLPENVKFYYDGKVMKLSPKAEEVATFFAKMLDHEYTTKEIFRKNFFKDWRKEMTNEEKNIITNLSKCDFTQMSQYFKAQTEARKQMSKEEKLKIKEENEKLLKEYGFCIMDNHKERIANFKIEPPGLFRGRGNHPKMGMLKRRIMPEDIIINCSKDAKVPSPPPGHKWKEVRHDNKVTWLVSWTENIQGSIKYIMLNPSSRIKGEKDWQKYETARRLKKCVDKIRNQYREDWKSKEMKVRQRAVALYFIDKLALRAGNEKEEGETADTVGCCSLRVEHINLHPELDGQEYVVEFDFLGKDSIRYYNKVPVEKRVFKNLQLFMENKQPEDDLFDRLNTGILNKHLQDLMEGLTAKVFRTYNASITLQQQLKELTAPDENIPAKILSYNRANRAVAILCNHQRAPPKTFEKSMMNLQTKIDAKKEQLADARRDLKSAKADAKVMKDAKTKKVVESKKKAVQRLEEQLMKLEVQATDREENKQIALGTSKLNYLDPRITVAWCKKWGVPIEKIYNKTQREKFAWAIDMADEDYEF
Experiment: Induction of covalent topoisomerase 1-DNA adduct stabilization in human MIA PaCa cells at 100 uM after 1 hr by ICE assay
Assay type: cell-based
Details: not given
In short: (§1)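 MiaPACA cells exposed to 20 or 100 μM agent for 1 h at 37 °C (vehicle 0.1% DMSO), then lysed with sarkosyl for the ICE bioassay. CsCl-purified DNA-positive gradient fractions were immunoblotted for topoisomerase I. Four independent experiments.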

| Compound | Activity |
| --- | --- |
| CN1CCN(C(=O)c2ccc3c(NC4CCN(Cc5ccccc5)CC4)c4ccccc4nc3c2)CC1 | Active |

Tested on: MCF7
Experiment: Cytotoxic activity against human MCF7 cells after 48 hrs by fluorescent resazurin dye assay
Assay type: functional, cell-based
Details: MCF7, 48 h

| Compound | EC50 [µM] |
| --- | --- |
| CN1CCN(C(=O)c2ccc3c(NCCc4c[nH]c5ccccc45)c4ccccc4nc3c2)CC1 | 19.2 |
| CN1CCN(C(=O)c2cccc3c(NCCc4c[nH]c5ccccc45)c4ccccc4nc23)CC1 | 37.2 |
| CN1CCN(C(=O)c2ccc3c(NC4CCN(Cc5ccccc5)CC4)c4ccccc4nc3c2)CC1 | 25.7 |
| CCN(CC)C(=O)c1ccc2c(NCCc3c[nH]c4ccccc34)c3ccccc3nc2c1 | 13.5 |

Target: T1, DNA topoisomerase 1 (Homo sapiens)
Experiment: Induction of covalent topoisomerase 1-DNA adduct stabilization in human MIA PaCa cells at 20 uM after 1 hr by ICE assay
Assay type: cell-based
Details: 100 uM, in the assay text read “100 uM” for “20 uM”
In short: as §1

| Compound | Activity |
| --- | --- |
| CN1CCN(C(=O)c2cccc3c(NCCc4c[nH]c5ccccc45)c4ccccc4nc23)CC1 | Active |
| CCN(CC)C(=O)c1ccc2c(NCCc3c[nH]c4ccccc34)c3ccccc3nc2c1 | Active |

Target: T1, DNA topoisomerase 1 (Homo sapiens)
Experiment: Inhibition of human topoisomerase 1-mediated relaxation of supercoiled plasmid O6#7 DNA at 8 uM after 30 mins by gel electrophoresis
Details: not given
In short: (§2)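 Supercoiled plasmid incubated with 2 units topoisomerase I and test agent at 8 μM or at a final 50 or 100 μM. A no-enzyme lane was included. Supercoiled and relaxed DNA bands were resolved on a gel. Four experiments.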

| Compound | Activity |
| --- | --- |
| COc1ccc2c(c1)-c1nn(CCCN(C)C)c3ccc([N+](=O)[O-])c(c13)N2 | Active |

Target: T1, DNA topoisomerase 1 (Homo sapiens)
Experiment: Inhibition of human topoisomerase 1-mediated relaxation of supercoiled plasmid O6#7 DNA at 100 uM after 30 mins by gel electrophoresis
Details: not given
In short: as §2

| Compound | Activity |
| --- | --- |
| CN1CCN(C(=O)c2ccc3c(NCCc4c[nH]c5ccccc45)c4ccccc4nc3c2)CC1 | inactive |
| CN1CCN(C(=O)c2cccc3c(NCCc4c[nH]c5ccccc45)c4ccccc4nc23)CC1 | inactive |
| CN1CCN(C(=O)c2ccc3c(NC4CCN(Cc5ccccc5)CC4)c4ccccc4nc3c2)CC1 | inactive |
| CCN(CC)C(=O)c1ccc2c(NCCc3c[nH]c4ccccc34)c3ccccc3nc2c1 | inactive |

Tested on: NCI-H460
Experiment: Cytotoxic activity against human H460 cells after 48 hrs by fluorescent resazurin dye assay
Assay type: functional, cell-based
Details: NCI-H460, 48 h

| Compound | EC50 [µM] |
| --- | --- |
| CN1CCN(C(=O)c2ccc3c(NCCc4c[nH]c5ccccc45)c4ccccc4nc3c2)CC1 | 31.8 |
| CN1CCN(C(=O)c2cccc3c(NCCc4c[nH]c5ccccc45)c4ccccc4nc23)CC1 | 16 |
| CN1CCN(C(=O)c2ccc3c(NC4CCN(Cc5ccccc5)CC4)c4ccccc4nc3c2)CC1 | 38.5 |
| CCN(CC)C(=O)c1ccc2c(NCCc3c[nH]c4ccccc34)c3ccccc3nc2c1 | 18.8 |

Tested on: not listed separately
Experiment: Cytotoxic activity against human OCL3 cells after 48 hrs by fluorescent resazurin dye assay
Assay type: functional, cell-based
Details: OCL3, 48 h

| Compound | EC50 [µM] |
| --- | --- |
| CN1CCN(C(=O)c2ccc3c(NCCc4c[nH]c5ccccc45)c4ccccc4nc3c2)CC1 | 15.3 |
| CN1CCN(C(=O)c2cccc3c(NCCc4c[nH]c5ccccc45)c4ccccc4nc23)CC1 | 39.8 |
| CN1CCN(C(=O)c2ccc3c(NC4CCN(Cc5ccccc5)CC4)c4ccccc4nc3c2)CC1 | 20.3 |
| CCN(CC)C(=O)c1ccc2c(NCCc3c[nH]c4ccccc34)c3ccccc3nc2c1 | 18.3 |

Tested on: SK-MEL
Experiment: Cytotoxic activity against human SK-MEL cells after 48 hrs by fluorescent resazurin dye assay
Assay type: functional, cell-based
Details: not given

| Compound | EC50 [µM] |
| --- | --- |
| CN1CCN(C(=O)c2ccc3c(NCCc4c[nH]c5ccccc45)c4ccccc4nc3c2)CC1 | 5.3 |
| CN1CCN(C(=O)c2cccc3c(NCCc4c[nH]c5ccccc45)c4ccccc4nc23)CC1 | 16.7 |
| CN1CCN(C(=O)c2ccc3c(NC4CCN(Cc5ccccc5)CC4)c4ccccc4nc3c2)CC1 | 14.6 |
| CCN(CC)C(=O)c1ccc2c(NCCc3c[nH]c4ccccc34)c3ccccc3nc2c1 | 16 |

Tested on: DU-145
Experiment: Cytotoxic activity against human DU145 cells after 48 hrs by fluorescent resazurin dye assay
Assay type: functional, cell-based
Details: DU-145, 48 h

| Compound | EC50 [µM] |
| --- | --- |
| CN1CCN(C(=O)c2ccc3c(NCCc4c[nH]c5ccccc45)c4ccccc4nc3c2)CC1 | 16.6 |
| CN1CCN(C(=O)c2cccc3c(NCCc4c[nH]c5ccccc45)c4ccccc4nc23)CC1 | 37.2 |
| CN1CCN(C(=O)c2ccc3c(NC4CCN(Cc5ccccc5)CC4)c4ccccc4nc3c2)CC1 | 32.4 |
| CCN(CC)C(=O)c1ccc2c(NCCc3c[nH]c4ccccc34)c3ccccc3nc2c1 | 11.9 |

Tested on: not listed separately
Experiment: Cytotoxic activity against human SU-8686 cells after 48 hrs by fluorescent resazurin dye assay
Assay type: functional, cell-based
Details: SU.86.86, 48 h

| Compound | EC50 [µM] |
| --- | --- |
| CN1CCN(C(=O)c2ccc3c(NCCc4c[nH]c5ccccc45)c4ccccc4nc3c2)CC1 | 16.3 |
| CN1CCN(C(=O)c2cccc3c(NCCc4c[nH]c5ccccc45)c4ccccc4nc23)CC1 | 6.8 |
| CN1CCN(C(=O)c2ccc3c(NC4CCN(Cc5ccccc5)CC4)c4ccccc4nc3c2)CC1 | 21.2 |
| CCN(CC)C(=O)c1ccc2c(NCCc3c[nH]c4ccccc34)c3ccccc3nc2c1 | 16.2 |

Tested on: REH
Experiment: Cytotoxic activity against human REH cells after 48 hrs by fluorescent resazurin dye assay
Assay type: functional, cell-based
Details: not given

| Compound | EC50 [µM] |
| --- | --- |
| CN1CCN(C(=O)c2ccc3c(NCCc4c[nH]c5ccccc45)c4ccccc4nc3c2)CC1 | 4.1 |
| CN1CCN(C(=O)c2cccc3c(NCCc4c[nH]c5ccccc45)c4ccccc4nc23)CC1 | 19.7 |
| CN1CCN(C(=O)c2ccc3c(NC4CCN(Cc5ccccc5)CC4)c4ccccc4nc3c2)CC1 | 21 |
| CCN(CC)C(=O)c1ccc2c(NCCc3c[nH]c4ccccc34)c3ccccc3nc2c1 | 15.5 |

Target: T1, DNA topoisomerase 1 (Homo sapiens)
Experiment: Induction of covalent human topoisomerase 1-plasmid O6#7 DNA adduct stabilization assessed as appearance of nicked plasmid at 100 uM by agarose gel electrophoresis
Details: not given
In short: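 Supercoiled plasmid aliquots incubated 30 min at 37 °C with nuclear extract containing 50 units topoisomerase I and test agent at 1.6 μM or 100 μM; the DNA products were then examined.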

| Compound | Activity |
| --- | --- |
| CN1CCN(C(=O)c2ccc3c(NC4CCN(Cc5ccccc5)CC4)c4ccccc4nc3c2)CC1 | Active |

Tested on: HCT-116
Experiment: Cytotoxic activity against human HCT116 cells after 48 hrs by fluorescent resazurin dye assay
Assay type: functional, cell-based
Details: HCT-116, 48 h

| Compound | EC50 [µM] |
| --- | --- |
| CN1CCN(C(=O)c2ccc3c(NCCc4c[nH]c5ccccc45)c4ccccc4nc3c2)CC1 | 27.6 |
| CN1CCN(C(=O)c2cccc3c(NCCc4c[nH]c5ccccc45)c4ccccc4nc23)CC1 | 29 |
| CN1CCN(C(=O)c2ccc3c(NC4CCN(Cc5ccccc5)CC4)c4ccccc4nc3c2)CC1 | 29.2 |
| CCN(CC)C(=O)c1ccc2c(NCCc3c[nH]c4ccccc34)c3ccccc3nc2c1 | 11.2 |

Tested on: HeLa
Experiment: Cytotoxicity against human HeLa cells at 10 to 40 uM by coomassie blue assay in presence of topoisomerase 1-directed siRNA
Details: not given

| Compound | Activity |
| --- | --- |
| CC[C@@]1(O)C(=O)OCc2c1cc1n(c2=O)Cc2cc3ccccc3nc2-1 | inactive |
| CN1CCN(C(=O)c2ccc3c(NC4CCN(Cc5ccccc5)CC4)c4ccccc4nc3c2)CC1 | Active |

Reference: ChEMBL document CHEMBL1153631, “On the role of topoisomerase I in mediating the cytotoxicity of 9-aminoacridine-based anticancer agents” (Bioorg Med Chem Lett, 2009)
